Reference: ChEMBL document CHEMBL1132324, “Structure-activity relationships in 1,4-benzodioxan-related compounds. 6. Role of the dioxane unit on selectivity for alpha(1)-adrenoreceptor subtypes” (J Med Chem, 1999)

Experiments:
[1] = target: T1, 5-hydroxytryptamine receptor 1A (Homo sapiens) (UniProt P08908)
T1 sequence (whole entry): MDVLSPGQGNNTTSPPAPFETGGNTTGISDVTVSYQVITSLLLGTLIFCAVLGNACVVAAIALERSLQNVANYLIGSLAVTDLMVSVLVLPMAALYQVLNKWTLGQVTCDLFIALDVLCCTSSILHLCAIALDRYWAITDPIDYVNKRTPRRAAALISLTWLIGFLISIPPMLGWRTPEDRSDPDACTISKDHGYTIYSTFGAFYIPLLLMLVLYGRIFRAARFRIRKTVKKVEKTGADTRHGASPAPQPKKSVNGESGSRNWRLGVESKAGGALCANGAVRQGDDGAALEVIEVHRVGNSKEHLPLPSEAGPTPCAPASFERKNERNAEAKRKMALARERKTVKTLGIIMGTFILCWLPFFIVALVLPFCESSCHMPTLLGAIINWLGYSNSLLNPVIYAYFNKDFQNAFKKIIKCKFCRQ

[2] = target: T2, Alpha-1B adrenergic receptor (Homo sapiens) (UniProt P35368); test: The binding affinity was evaluated on cloned human alpha-1B adrenergic receptor expressed in chinese hamster ovary(CHO) cells by using [3H]prazosin as radioligand.; type: cell-based
T2 sequence (whole entry): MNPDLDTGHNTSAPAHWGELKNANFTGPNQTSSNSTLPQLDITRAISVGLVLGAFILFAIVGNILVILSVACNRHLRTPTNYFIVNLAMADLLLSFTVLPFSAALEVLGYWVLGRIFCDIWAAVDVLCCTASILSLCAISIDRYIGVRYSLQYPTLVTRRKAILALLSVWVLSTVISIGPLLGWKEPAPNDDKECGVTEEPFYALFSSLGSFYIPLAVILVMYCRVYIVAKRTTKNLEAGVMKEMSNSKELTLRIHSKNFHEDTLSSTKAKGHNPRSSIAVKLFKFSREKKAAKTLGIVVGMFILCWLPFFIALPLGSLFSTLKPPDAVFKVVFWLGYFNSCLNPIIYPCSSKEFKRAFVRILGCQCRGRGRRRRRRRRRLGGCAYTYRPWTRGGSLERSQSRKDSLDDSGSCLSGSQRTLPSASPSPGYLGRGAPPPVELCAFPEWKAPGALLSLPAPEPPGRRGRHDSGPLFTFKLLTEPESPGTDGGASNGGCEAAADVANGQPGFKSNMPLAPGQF
Outline: (§1)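 Membranes (30 μg protein) from CHO cells stably expressing each human α1 subtype, in 50 mM Tris-HCl pH 7.4. Incubated with 0.1–0.4 nM [3H]prazosin for 30 min at 25 °C, competitor 1 pM–10 μM. Nonspecific binding with 10 μM phentolamine. Ki by Cheng-Prusoff. 2–3 experiments in triplicate.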

[3] = target: T3, Alpha-1A adrenergic receptor (Homo sapiens) (UniProt P35348); test: The binding affinity was evaluated on cloned human alpha-1A adrenergic receptor expressed in chinese hamster ovary(CHO) cells by using [3H]prazosin as radioligand.; type: cell-based
T3 sequence (whole entry): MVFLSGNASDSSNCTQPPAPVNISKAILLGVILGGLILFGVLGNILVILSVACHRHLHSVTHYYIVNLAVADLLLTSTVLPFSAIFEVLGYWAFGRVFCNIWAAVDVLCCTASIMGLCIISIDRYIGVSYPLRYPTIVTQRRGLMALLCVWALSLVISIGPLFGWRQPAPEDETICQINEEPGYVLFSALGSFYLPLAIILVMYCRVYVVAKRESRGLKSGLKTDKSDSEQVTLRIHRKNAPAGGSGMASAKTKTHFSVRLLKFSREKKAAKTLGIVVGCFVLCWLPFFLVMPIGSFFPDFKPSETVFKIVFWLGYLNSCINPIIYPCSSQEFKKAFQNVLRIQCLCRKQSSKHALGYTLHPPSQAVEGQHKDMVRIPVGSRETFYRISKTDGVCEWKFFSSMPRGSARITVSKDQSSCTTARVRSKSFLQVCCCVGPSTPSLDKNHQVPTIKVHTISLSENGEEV
Outline: as §1

[4] = target: T1, 5-hydroxytryptamine receptor 1A (Homo sapiens); test: The binding affinity was evaluated on cloned human 5-hydroxytryptamine 1A receptor expressed in HeLa cells by using DPAT as radioligand.; type: cell-based
Outline: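 Membranes from HeLa cells stably expressing human 5-HT1A, in 50 mM Tris-HCl pH 7.4, 2.5 mM MgCl2, 10 μM pargyline. Nonspecific binding with 10 μM 5-HT. Filtration. Ki by Cheng-Prusoff. 2–3 experiments in triplicate.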

[5] = target: T4, Alpha-1D adrenergic receptor (Homo sapiens) (UniProt P25100); test: The binding affinity was evaluated on cloned human alpha-1D adrenergic receptor expressed in chinese hamster ovary(CHO) cells by using [3H]prazosin as radioligand.; type: cell-based
T4 sequence (whole entry): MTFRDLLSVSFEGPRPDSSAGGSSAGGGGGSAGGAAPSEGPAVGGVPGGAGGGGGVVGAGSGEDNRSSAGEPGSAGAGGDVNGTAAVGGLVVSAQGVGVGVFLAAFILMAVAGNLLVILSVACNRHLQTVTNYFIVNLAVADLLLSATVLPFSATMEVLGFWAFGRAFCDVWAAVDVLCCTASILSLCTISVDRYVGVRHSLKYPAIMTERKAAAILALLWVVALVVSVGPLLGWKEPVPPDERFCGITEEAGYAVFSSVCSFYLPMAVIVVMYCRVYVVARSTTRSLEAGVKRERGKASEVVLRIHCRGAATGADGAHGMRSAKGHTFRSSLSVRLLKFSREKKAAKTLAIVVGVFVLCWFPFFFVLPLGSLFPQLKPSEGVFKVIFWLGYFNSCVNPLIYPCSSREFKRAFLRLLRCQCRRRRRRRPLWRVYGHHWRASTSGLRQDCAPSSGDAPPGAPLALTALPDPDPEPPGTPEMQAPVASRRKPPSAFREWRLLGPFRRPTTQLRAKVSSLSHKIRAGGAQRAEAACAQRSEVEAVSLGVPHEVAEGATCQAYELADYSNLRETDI
Outline: as §1

[6] = target: T5, Alpha-1D adrenergic receptor (Rattus norvegicus) (UniProt P23944); test: Antagonist affinity was expressed as apparent pKb at Alpha-1D adrenergic receptor on isolated rat thoracic aorta (Alpha-1D); type: functional, tissue-based
T5 sequence (whole entry): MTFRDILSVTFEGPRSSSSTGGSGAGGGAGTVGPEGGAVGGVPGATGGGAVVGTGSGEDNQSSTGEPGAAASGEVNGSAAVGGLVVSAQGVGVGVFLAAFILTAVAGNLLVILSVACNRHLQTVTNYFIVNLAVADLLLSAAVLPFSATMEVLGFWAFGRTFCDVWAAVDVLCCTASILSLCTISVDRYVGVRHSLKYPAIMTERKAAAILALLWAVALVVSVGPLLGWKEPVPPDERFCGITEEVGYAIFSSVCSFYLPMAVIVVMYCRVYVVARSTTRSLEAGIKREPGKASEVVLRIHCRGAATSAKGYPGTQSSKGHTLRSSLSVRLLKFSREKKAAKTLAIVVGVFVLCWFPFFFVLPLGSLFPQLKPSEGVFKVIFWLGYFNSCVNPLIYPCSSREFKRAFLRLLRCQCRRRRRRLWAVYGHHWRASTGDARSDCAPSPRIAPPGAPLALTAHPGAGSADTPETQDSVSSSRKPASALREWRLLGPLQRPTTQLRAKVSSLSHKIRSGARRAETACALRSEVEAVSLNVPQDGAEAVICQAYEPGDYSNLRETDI
Outline: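 Helicoidal strips of rat thoracic aorta at 1 g tension, with 0.1 μM cocaine and 1 μM propranolol. After ≥1 h equilibration, cumulative (–)-noradrenaline curves at 30-min intervals; the third served as control. Antagonist equilibrated 30 min before the fourth curve. Apparent pKb from log(DR−1) − log[B], 2–3 antagonist concentrations, each tested four times.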

[7] = target: T6, Alpha-1A adrenergic receptor (Rattus norvegicus) (UniProt P43140); test: Antagonist affinity was expressed as apparent pKb at Alpha-1A adrenergic receptor on isolated rat prostatic vas deferens (alpha1A).; type: functional, tissue-based
T6 sequence (whole entry): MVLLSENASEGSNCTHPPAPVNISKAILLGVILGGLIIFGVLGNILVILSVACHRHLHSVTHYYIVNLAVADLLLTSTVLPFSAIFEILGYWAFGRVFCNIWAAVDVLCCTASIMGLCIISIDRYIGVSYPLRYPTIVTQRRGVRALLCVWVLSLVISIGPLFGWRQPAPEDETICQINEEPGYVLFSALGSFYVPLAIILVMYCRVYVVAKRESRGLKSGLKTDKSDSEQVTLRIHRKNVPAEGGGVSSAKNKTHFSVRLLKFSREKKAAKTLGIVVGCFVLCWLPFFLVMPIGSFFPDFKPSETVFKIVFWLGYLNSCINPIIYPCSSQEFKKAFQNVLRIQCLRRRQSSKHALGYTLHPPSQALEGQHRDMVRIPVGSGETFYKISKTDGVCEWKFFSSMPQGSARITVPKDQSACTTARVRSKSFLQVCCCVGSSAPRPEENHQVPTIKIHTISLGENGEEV
Outline: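 Rat prostatic vas deferens in Tyrode with 0.1 μM cocaine. Equilibrated 60 min, primed twice with 10 μM noradrenaline, then a control cumulative (–)-noradrenaline curve recorded isometrically. Antagonist equilibrated 30 min before a repeat curve. Apparent pKb = log(DR−1) − log[B], with DR as the ratio of agonist EC50 with/without antagonist. 2–3 antagonist concentrations, each tested four times.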

[8] = target: T1, 5-hydroxytryptamine receptor 1A (Homo sapiens); remark: listed apart in the source
[9] = target: 5-hydroxytryptamine receptor 2A (Rattus norvegicus) (UniProt P14842); test: The binding affinity was evaluated on 5-hydroxytryptamine 2A receptor expressed in rat cortex by using [3H]ketanserin as radioligand.
Chain of 5-hydroxytryptamine receptor 2A (Rattus norvegicus) (P14842 whole entry): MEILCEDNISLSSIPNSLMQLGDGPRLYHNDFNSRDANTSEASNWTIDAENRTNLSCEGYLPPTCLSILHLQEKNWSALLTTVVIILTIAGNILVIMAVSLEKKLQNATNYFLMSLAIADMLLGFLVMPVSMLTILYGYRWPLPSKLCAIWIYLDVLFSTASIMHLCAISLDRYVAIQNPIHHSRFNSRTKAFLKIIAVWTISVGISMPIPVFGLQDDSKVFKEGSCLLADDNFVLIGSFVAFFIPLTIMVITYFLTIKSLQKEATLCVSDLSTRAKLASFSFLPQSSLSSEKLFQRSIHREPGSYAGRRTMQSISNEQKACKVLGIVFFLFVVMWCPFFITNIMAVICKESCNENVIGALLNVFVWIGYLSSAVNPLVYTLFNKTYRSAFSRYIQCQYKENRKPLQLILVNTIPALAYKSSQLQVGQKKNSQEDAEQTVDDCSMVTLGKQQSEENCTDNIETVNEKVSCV
Outline: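 Rat cerebral cortex membranes in Tris-HCl pH 7.4 with 10 μM pargyline and 0.1% ascorbic acid. Incubated 20 min at 37 °C with 0.7–1.3 nM [3H]ketanserin. Nonspecific binding with 2 μM ketanserin. Filtration and scintillation counting. Ki by Cheng-Prusoff. 2–3 experiments in triplicate.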

[10] = target: Adrenergic receptor alpha-2 (Rattus norvegicus) (UniProt P22086+P19328+P22909); test: The binding affinity was evaluated on alpha-2 adrenergic receptor expressed in rat cortex by using [3H]rauwolscine as radioligand.
Outline: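 Male Sprague-Dawley rat cerebral cortex membranes, washed in Tris-HCl pH 7.4 and held in buffer with 10 μM pargiline and 0.1% ascorbic acid. Incubated 30 min at 25 °C with 0.5-1.5 nM [3H]rauwolscine; nonspecific binding with 10 μM phentolamine. Filtration, scintillation counting. Ki from Cheng-Prusoff; 2-3 experiments in triplicate.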

[11] = target: D(2) dopamine receptor (Rattus norvegicus) (UniProt P61169); test: The binding affinity was evaluated on Dopamine receptor D2 expressed in rat striatum by using [3H]spiperone as radioligand; type: tissue-based
Chain of D(2) dopamine receptor (Rattus norvegicus) (P61169 whole entry): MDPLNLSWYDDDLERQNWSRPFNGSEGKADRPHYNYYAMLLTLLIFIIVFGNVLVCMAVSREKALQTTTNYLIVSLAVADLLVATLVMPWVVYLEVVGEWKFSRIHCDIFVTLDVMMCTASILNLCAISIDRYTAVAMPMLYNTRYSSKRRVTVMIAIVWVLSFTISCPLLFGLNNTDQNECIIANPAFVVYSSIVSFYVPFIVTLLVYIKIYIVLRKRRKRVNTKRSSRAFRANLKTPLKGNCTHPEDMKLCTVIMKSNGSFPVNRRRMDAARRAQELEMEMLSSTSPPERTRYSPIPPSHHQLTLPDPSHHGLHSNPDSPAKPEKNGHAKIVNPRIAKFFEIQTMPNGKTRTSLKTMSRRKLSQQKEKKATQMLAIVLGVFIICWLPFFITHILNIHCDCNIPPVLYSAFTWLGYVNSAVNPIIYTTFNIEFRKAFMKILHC
Outline: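 Rat striatum membranes in Tris-HCl with 10 μM pargyline, 0.1% ascorbic acid, 120 mM NaCl, 5 mM KCl, 2 mM CaCl2, 1 mM MgCl2. Incubated 15 min at 37 °C with 0.2–0.6 nM [3H]spiperone. Nonspecific binding with 1 μM (+)-butaclamol. Ki by Cheng-Prusoff. 2–3 experiments in triplicate.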

[12] = target: T4, Alpha-1D adrenergic receptor (Homo sapiens); test: The binding affinity was evaluated on cloned human Alpha-1D adrenergic receptor expressed in chinese hamster ovary(CHO) cells by using [3H]-prazosin as radioligand.; type: cell-based
Outline: as §1

[13] = target: T2, Alpha-1B adrenergic receptor (Homo sapiens); test: The binding affinity was evaluated on cloned human Alpha-1B adrenergic receptor expressed in chinese hamster ovary(CHO) cells by using [3H]prazosin as radioligand.; type: cell-based
Outline: as §1

[14] = target: T3, Alpha-1A adrenergic receptor (Homo sapiens); test: The binding affinity was evaluated on cloned human Alpha-1A adrenergic receptor expressed in chinese hamster ovary(CHO) cells by using [3H]prazosin as radioligand.; type: cell-based
Outline: as §1

[15] = target: T1, 5-hydroxytryptamine receptor 1A (Homo sapiens); test: Agonist efficacy was evaluated as [35S]GTP binding on cloned human 5-hydroxytryptamine 1A receptor; type: functional
Outline: (§2)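 HeLa membranes stably expressing human 5-HT1A, in 20 mM HEPES, 3 mM MgSO4, 120 mM NaCl (pH 7.4). Preincubated 20 min at 30 °C with 30 μM GDP and drug (100 μM–0.1 nM), then [35S]GTPγS (150–250 pM) added for a further 30 min at 30 °C. Nonspecific binding with 10 μM GTPγS. Filtration and scintillation counting. Stimulation is % above basal, with maximal 5-HT response = 100%. Emax and pD2 from curve fitting. Triplicate, 2–3 sessions.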

[16] = target: T1, 5-hydroxytryptamine receptor 1A (Homo sapiens); test: Maximum […] was evaluated as ([35S]GTP binding on cloned human 5-hydroxytryptamine 1A receptor; type: functional
Outline: as §2

Compound: NCCc1c[nH]c2ccc(C(N)=O)cc12
- pD2 [1]: 8.45

Compound: COc1cccc(OC)c1OCCNCC1Oc2ccccc2CC1c1ccccc1 (stereo in doubt; 6)
- pKi [2]: 6.51
- pKi [3]: 6.78
- pKi [4]: 6.76
- pKi [5]: 6.86

Compound: COc1cccc(OC)c1OCCNC[C@H]1Oc2ccccc2O[C@@H]1c1ccccc1
- pKb [6]: 7.51
- pKb [7]: 8.18

Compound: NCCc1c[nH]c2ccc(O)cc12
- pD2 [8]: 7.3

Compound: COc1cccc(OC)c1OCCNCC1COc2ccccc2O1 (stereo not given)
- pKi [9]: 6
- pKi [3]: 9.37
- pKi [4]: 8.68
- pKi [10]: 7.83
- pKi [11]: 6.91

Compound: COc1cccc(OC)c1OCCNCC1=Cc2ccccc2OC1c1ccccc1 (stereo not given)
- pKi [12]: 6.95
- pKi [4]: 8.08
- pKi [13]: 6.84
- pKi [14]: 7.14
- pD2 [15]: 6.44
- Max [16]: 40%

Compound: COc1cccc(OC)c1OCCNCC1C(=O)c2ccccc2SC1c1ccccc1 (stereo not given)
- pKi [3]: 7.42
- pKi [4]: 7.36
- pKi [13]: < 6
- pKi [5]: 6.37

Compound: COc1cccc(OC)c1OCCNCC1C(=O)c2ccccc2CC1c1ccccc1 (stereo not given)
- pKi [9]: 6.63
- pKi [2]: 6.11
- pKi [3]: 8.06
- pKi [4]: 6.83
- pKi [10]: 6.45
- pKi [5]: 6.88
- pKi [11]: < 6
